Experimental data collected from several papers.
Target: Epithelial discoidin domain-containing receptor 1 (DDR1, Homo sapiens, UniProt Q08345)

| Structure (SMILES) | test | setting | endpoint | value |
| --- | --- | --- | --- | --- |
| COCCOc1nc(-c2ccc(Cl)nc2)nc2c1CN(C(=O)c1ncn3ccccc13)CC2 | cell-free assay, competition with immobilised ligand | 0.1 µM | remaining binding | 100% |
| COc1cc(Cl)c(C(=O)N[C@@H](CN[C@H]2CC[C@@H](N)CC2)Cc2ccc(C#N)cc2)cc1-c1ccc(CN[C@H](C)c2ccc(C)cc2)o1 | enzyme activity, inhibitor | 1 µM | remaining activity | 112% |
| CC/C(=N\NC(=O)NCc1cccc(O)c1)c1ccc(O)c(C)c1O | enzyme activity, inhibitor | 0.1 µM | inhibition | -0.9% |
| Cc1sc(C(=O)NC2COC2)cc1-n1cc(NC(=O)Nc2c(F)cccc2Cl)cn1 | enzyme activity, inhibitor | 10 µM | remaining activity | 83.7% |
| Nc1c(C(=O)NCc2ccc(C(=O)NCCCC3CCCCC3)cc2)cnn1-c1ccccc1 | binding, competition with immobilised ligand | 1 µM | remaining binding | 43% |
| CC(C)(O)[C@H]1CC[C@H](Nc2ccc3ncc(-c4cccc(C(F)(F)F)c4)n3n2)CC1 | enzyme activity, inhibitor | 1 µM | remaining activity | 6.32% |
| COc1cc2nccc(Oc3ccc(NC(=O)c4c5n(n(-c6ccc(F)cc6)c4=O)CCCC5)cc3)c2cc1OC | enzyme activity, inhibitor | 0.1 µM | inhibition | 42% |
| CNC(=O)c1cc2c(Oc3ccc(NC(=O)C4(C(=O)Nc5ccc(F)cc5)CC4)cc3)ccnc2cc1OC | enzyme activity, inhibitor, radiometric | 1 µM | inhibition | 88% |
| Cc1cnc(NC2CCOCC2)nc1-n1cnc(C(=O)NC(CN)c2cc(F)cc(Cl)c2)c1 (centres unmarked) | enzyme activity, inhibitor, radiometric | 1 µM | remaining activity | 104% |
| Nc1ncnc2occ(-c3ccc(NC(=O)Nc4cc(C(F)(F)F)ccc4F)cc3)c12 | cell-free assay | 20 µM | remaining signal | 0.25% |
| Cc1cc(NC(=O)c2cccc3cc(-c4cccc5[nH]nc(N)c45)ccc23)ccc1F | enzyme activity, inhibitor | 0.1 µM | activity vs control | 61% |
| CCOCCn1cc(C(=O)Nc2ccc(-n3nc(-c4cccnc4)cc3C(F)(F)F)cn2)ccc1=O | cell-free assay, competition with immobilised ligand | 1 µM | remaining binding | 69% |
| Cc1ccc(NC(=O)c2ccc(C)c(C(F)(F)F)c2)cc1C#Cc1nn(C2CCC(O)CC2)c2ncnc(N)c12 (centres unmarked) | cell-free assay | 10 µM | remaining signal | -2% |
| Cc1ccc(C(=O)NCc2ccsc2)cc1C#Cc1cn(C(C)C)c2ncnc(N)c12 | enzyme activity, inhibitor | 1 µM | activity vs control | 0% |
| O=C(Nc1cnn(-c2csc(C(=O)NC3COC3)c2)c1)Nc1ccccc1Cl | enzyme activity, inhibitor | 5 µM | remaining activity | 98.4% |
| C[C@H]1CCN(c2nccc(-c3cnn4ncccc34)n2)C1 | binding | 1 µM | remaining binding | 100% |
| CN1CC(Oc2cnc(C#N)cc2-c2ccn3nc(NC(=O)C4CC4)cc3c2)C1 | enzyme activity, inhibitor | 1 µM | inhibition | 29% |
